Neddyl block = inhibitors of cullin neddylation, primary screen, biochemical, TR-FRET, uHTS, NAE and Ubc12. inhibition, % at 25 µM. actives 0.58% (n = 360,000); in the data active = inhibition above about 36%
Target sequence (P61081 whole entry, looked up): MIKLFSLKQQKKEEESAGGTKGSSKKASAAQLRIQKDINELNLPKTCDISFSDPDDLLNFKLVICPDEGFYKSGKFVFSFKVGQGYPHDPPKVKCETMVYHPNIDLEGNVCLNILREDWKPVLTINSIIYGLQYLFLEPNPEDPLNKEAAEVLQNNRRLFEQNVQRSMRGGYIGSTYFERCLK
Target sequence (Q13564 whole entry, looked up): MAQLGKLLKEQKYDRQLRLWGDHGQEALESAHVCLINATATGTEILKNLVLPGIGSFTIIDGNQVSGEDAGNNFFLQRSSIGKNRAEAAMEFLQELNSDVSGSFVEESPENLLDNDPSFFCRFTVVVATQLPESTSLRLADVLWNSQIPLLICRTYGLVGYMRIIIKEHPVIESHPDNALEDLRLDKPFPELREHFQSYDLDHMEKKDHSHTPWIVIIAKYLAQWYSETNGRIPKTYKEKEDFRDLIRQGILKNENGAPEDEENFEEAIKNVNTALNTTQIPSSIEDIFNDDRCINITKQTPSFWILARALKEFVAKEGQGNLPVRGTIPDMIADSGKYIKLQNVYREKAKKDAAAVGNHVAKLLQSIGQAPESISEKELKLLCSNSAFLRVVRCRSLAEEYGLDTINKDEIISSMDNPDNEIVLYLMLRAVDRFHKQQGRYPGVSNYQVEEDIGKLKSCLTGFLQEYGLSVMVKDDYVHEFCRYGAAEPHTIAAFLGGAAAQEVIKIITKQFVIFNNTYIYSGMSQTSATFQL
Tn7 DDE FP = inhibitors of Tn7 peptide binding to fibrin DD(E), primary screen, biochemical, fluorescence polarization, human fibrin, Tn7 probe. Fibrinogen beta chain (Homo sapiens), P02675. FP displacement of FITC-Tn7 peptide from fibrin DD(E); 0% = median of compound wells per plate. inhibition, % at 8.3 µM. actives 0.13% (n = 370,000);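 active = inhibition above the mean of compounds falling within the control limits plus 3 SD of them, cut at about 14% in these data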
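System: human fibrin DD(E); quantity: Fibrin-DD(E) at 2 µM final; also added: fluorescent Tn7 probe at 0.1 µM; compound dosing: single nominal test concentration of 8.3 µM per compound; schedule: 10 min preincubation, 3 h with tracer, room temperature; detection: fluorescence polarization of the labelled Tn7 tracer; repeats: one replicate per compound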
Tn6 DDE FP = inhibitors of Tn6 peptide binding to fibrin DD(E), primary screen, biochemical, fluorescence polarization, human fibrin, Tn6 probe; actives 0.21% (n = 370,000); Fibrinogen beta chain (Homo sapiens), P02675; AID 720509, 2013; Fibrin DD(E) TRITC-Tn6 fluorescence polarization displacement; inhibition, % at 8.3 µM;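 active = inhibition above a per-campaign cutoff: mean of compounds within control limits plus 3 SD, cut at about 15% in these data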
PKA-R2B activ = activators of PKA-R2B holoenzyme, primary screen, biochemical, fluorescence polarization, Cy5-IP20, human | cAMP-dependent protein kinase catalytic subunit beta (Homo sapiens) + cAMP-dependent … | PKA-R2B holoenzyme dissociation; R2B truncated from residue 108, S112A mutant; 0% DMSO only, 100% 113 µM cGMP | activation, % at 11.4 µM | actives 0.079% (n = 340,000);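 active = activation above a cutoff set at the mean over all compounds plus 3 SD, cut at about 18% in these data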;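 note: higher means more holoenzyme dissociation and a rise in polarization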
PKA-R1A act = activators of PKA-R1A holoenzyme, primary screen, biochemical, fluorescence polarization, Cy5-IP20, bovine R1A, mouse PKAc. actives 0.083% (n = 340,000). AID 504707, 2011. cAMP-dependent protein kinase type I-alpha regulatory subunit (Bos taurus) + …. PKA-R1A dissociation; scaled: DMSO 0%, 113 µM cGMP 100%. activation, % at 11.4 µM;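 active = percent activation above the mean of all tested compounds plus 3 SD, cut at about 19% in these data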;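 note: higher means more PKAc released from R1A so a rise in polarization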
Neddyl conf = blockade of NEDD8 conjugation to cullin – biochemical, TR-FRET, single concentration, confirmation | shares compounds with Neddyl block | TR-FRET cullin neddylation biochemical assay | actives 13% (n = 1,800) | calls only at 25 µM; in the data active = inhibition above about 40%;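 note: neddylation substrate is the cullin 1 ring ligase complex with SKP2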
Large screens that a line does not name were inactive (follow-up assays come after a bar, where shown). A selection: hits, their analogues and other compounds. The true share with any hit is near 1%.

Cc1c(Cl)ccc2sc(NC(=O)c3ccco3)nc12	Neddyl block 41.9 | Neddyl conf inactive
Cc1cc(N2CCC(C)CC2)nc2ccccc12	none (no result: Neddyl block, PKA-R2B activ, PKA-R1A act)
COc1ccc(S(=O)(=O)N(CC(=O)O)c2ccccc2)cc1	none
CC(=O)N1CCCN(S(=O)(=O)c2ccc3c(c2)c(=O)n(C)c(=O)n3C)CC1	none (no result: Neddyl block, PKA-R2B activ, PKA-R1A act)
COC(=O)[C@]12C[C@H](CC(=O)NCC3CCCCC3)C(=O)N(Cc3ccc4c(c3)OCO4)C1=C[C@H](C(C)C)O[C@@H]2C1CC1	none (no result: Neddyl block, PKA-R2B activ, PKA-R1A act)
O=C(NCCc1c[nH]c2ccccc12)OCc1cn(Cc2cccc(C(F)(F)F)c2)nn1	none (no result: Neddyl block, PKA-R2B activ, PKA-R1A act)
COCCCNC(=O)C[C@H]1C[C@@]2(C(=O)OC)C(=C[C@H](C(C)C)O[C@@H]2C2CC2)N(Cc2cccc3ccccc23)C1=O	none (no result: Neddyl block, PKA-R2B activ, PKA-R1A act)
CCOC(=O)C1=C(C(=O)OCC)C2N(Cc3ccc(C#N)cc3)c3ccccc3[C@@]23C[C@@H](C(=O)OC)N(S(=O)(=O)c2ccc(C#N)cc2)C3=N1 (stereo partly specified)	none (no result: Neddyl block, PKA-R2B activ, PKA-R1A act)
Cn1ncc2cc3c(Nc4ccc(Cl)cc4)cccc3nc21	Neddyl block 57 (no result: PKA-R2B activ, PKA-R1A act) | Neddyl conf active
Cc1ccc(NC(=O)OC2CC3CC2[C@H]2CCCCN2C3)cc1 (stereo partly specified)	none (no result: Neddyl block, PKA-R2B activ, PKA-R1A act)
COC(=O)c1ccc(CN(c2ccccn2)S(=O)(=O)c2ccccc2)cc1	Neddyl block 41 | Neddyl conf inactive
O=C1NC(c2ccccc2)=C(c2ccc3ccccc3n2)C(c2ccccc2)N1 (stereo unspecified)	Neddyl block 44 | Neddyl conf inactive
COc1ccccc1-c1c(C)nn2c(N3CCC(C)CC3)cc(C)nc12	Neddyl block 38.3
O=C(c1cnn2c(C(F)F)cc(-c3ccccc3)nc12)N1CCSCC1	none
CCOC(=O)c1cn2nc(Oc3cccc(F)c3)ccc2n1	Neddyl block 41.3 | Neddyl conf inactive
Cc1ccc(-c2cc(C(=O)NNC(=O)c3csc(N4CCOCC4)n3)c3ccccc3n2)cc1	none
O=C(OC12CCCN(C1)/C(=C/c1cccc(Cl)c1)C2)C1CCCCC1 (stereo unspecified)	none (no result: Neddyl block, PKA-R2B activ, PKA-R1A act)
Brc1ccc(-c2nn3c(-c4ccco4)nnc3s2)o1	none
Cc1cc(=O)oc2cc(OC(C)C(=O)N3CCOCC3)c(Cl)cc12 (stereo unspecified)	Neddyl block 44 | Neddyl conf inactive
O=C(c1cnn2c(C(F)F)cc(-c3ccccc3)nc12)N1CCOCC1	Neddyl block 41 | Neddyl conf inactive
CCOC(=O)CC[C@@H]1CC[C@]2(CCCN(Cc3nccs3)C2)O1	none (no result: Neddyl block, PKA-R2B activ, PKA-R1A act)
CC1C(O)=C(c2nc3ccccc3[nH]2)C(=N)N1c1ccccc1 (stereo unspecified)	Neddyl block 46 | Neddyl conf inactive
O=C(NC1CCCCN(Cc2cccc(Cl)c2)C1=O)c1cccc2nsnc12 (stereo unspecified)	none (no result: Neddyl block, PKA-R2B activ, PKA-R1A act)
CCN1CCCC1CNC(=O)c1ccc2c(=O)n(CCOC)c(=O)[nH]c2c1 (stereo unspecified)	Neddyl block 44 | Neddyl conf inactive
Cc1ccc2nc3sc(C(=O)N4CCOCC4)c(N)c3cc2c1	none
COC(=O)[C@]12C[C@H](CC(=O)N3CCCCC3)C(=O)N(Cc3ccco3)C1=C[C@H](C1CCCC1)O[C@@H]2C	none (no result: Neddyl block, PKA-R2B activ, PKA-R1A act)
O=C(NCc1ccccc1)N(Cc1cc2cc3c(cc2[nH]c1=O)OCCO3)CC1CCCO1 (stereo unspecified)	Neddyl block 36.6 | Neddyl conf inactive
CCCSc1nc2cc(C)c(C)cc2n1CC(O)CO (stereo unspecified)	none
COc1cc(OC)cc(C(=O)N2CCN(c3ccc(N4CCOCC4)nn3)CC2)c1	Neddyl block 57
CCCCCCC(=O)NC1CCCCN(C)C1=O (stereo unspecified)	none (no result: Neddyl block, PKA-R2B activ, PKA-R1A act)
O=C(N/N=C/c1cn(-c2ccccc2)nc1-c1cccs1)c1ccncc1	Neddyl block 44
Clc1ccc(-c2ccc(-c3nn4c(-c5ccco5)nnc4s3)o2)cc1	Neddyl block 42 | Neddyl conf inactive
O=[N+]([O-])c1ccccc1/C=C/C=N/n1c(-c2cc(-c3ccccc3)n[nH]2)n[nH]c1=S	Neddyl block 81 | Neddyl conf inactive
O=C(COC(=O)CCNS(=O)(=O)c1ccccc1)NNC(=O)c1ccccc1	none
COc1ccc2oc(C(=O)OC(C)C(=O)NCc3ccccc3)c(C)c2c1 (stereo unspecified)	Neddyl block 42 | Neddyl conf inactive
CN(C)C(=O)COC(=O)/C=C/c1cn(-c2ccccc2)nc1-c1cccs1	Neddyl block 41
NNC(=O)CP(=O)(c1ccccc1)c1ccccc1	none
CC(C)c1[nH]nc2c1C(c1cccc(C(F)(F)F)c1)NC2=O (stereo unspecified)	none (no result: Neddyl block, PKA-R2B activ, PKA-R1A act)
COCCNC(=O)/C(C#N)=C/c1c(N2CCN(c3ccccc3)CC2)nc2c(C)cccn2c1=O	Neddyl block 58 | Neddyl conf inactive
CN(C)c1cccc(C(=O)NC2CCCc3ccccc32)c1 (stereo unspecified)	Neddyl block 47.7 | Neddyl conf inactive
COC(=O)c1ccc(C#Cc2ccccc2)o1	Neddyl block 39 | Neddyl conf inactive
COc1ccc(C(C(=O)NC2CCCC2)N(C(=O)c2snc(C(N)=O)c2N)c2ccccc2OC)cc1OC (stereo unspecified)	Neddyl block 42
COc1cccc(N=c2oc3cc(O)ccc3cc2C(=O)NCC2CCCO2)c1 (stereo unspecified)	Neddyl block 44 | Neddyl conf inactive
COC(=O)CN1CCN(C(=O)c2csc(-c3ccccc3)n2)CC1	none (no result: Neddyl block, PKA-R2B activ, PKA-R1A act)
COc1ccc(/C=N\NC(=O)c2cccc([N+](=O)[O-])c2)cc1Cn1cc([N+](=O)[O-])cn1	none (no result: Neddyl block, PKA-R2B activ, PKA-R1A act)
CCc1c(C)c2ccc(OC(C)C(=O)NC(Cc3c[nH]c4ccc(O)cc34)C(=O)O)c(C)c2oc1=O (stereo unspecified)	Neddyl block 46 | Neddyl conf active
COC(=O)[C@]12C[C@H](CC(=O)N3CCN(C(=O)c4ccco4)CC3)C(=O)N(CCC3=CCCCC3)C1=C[C@H](C(C)(C)C)O[C@@H]2C	none (no result: Neddyl block, PKA-R2B activ, PKA-R1A act)
O=C1CCC[C@H]2[C@@H](Cc3ccccc3)[C@@H](O)CC[C@]23CCCN13	none (no result: Neddyl block, PKA-R2B activ, PKA-R1A act)
O=[N+]([O-])c1ccc(CN2CCOCCOCCN(Cc3ccc([N+](=O)[O-])cc3Cl)CCOCC2)c(Cl)c1	none (no result: Neddyl block, PKA-R2B activ, PKA-R1A act)
CS(=O)(=O)Nc1ccc(C2=NN(C(=O)c3ccco3)C(c3ccccc3F)C2)cc1 (stereo unspecified)	Neddyl block 48 | Neddyl conf inactive
CCc1ccc(N(C(=O)c2snc(C(N)=O)c2N)C(C(=O)NC2CCCC2)c2ccco2)cc1 (stereo unspecified)	Neddyl block 41 | Neddyl conf inactive

High-throughput results deposited in PubChem BioAssay by several laboratories.
